Data taken from ChEMBL document CHEMBL1125138, “1,3-Dialkyl-3-acyltriazenes, a novel class of antineoplastic alkylating agents” (J Med Chem, 1990).

Legend:
NCI-H23 = test: Evaluated for the inhibitory concentration required to cause growth inhibition of H23 cell line of lung using the Microculture Tetrazolium (MTT) Cytotoxicity Assay; type: functional, cell-based; conditions: Homo sapiens
Outline: (§1)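 MTT microculture tetrazolium growth assay on human cell lines and normal fibroblasts. Cells seeded at 1000 cells/well, with compound added 24 h after plating. Cultures then incubated a further 6 days at 37 °C before MTT read-out of growth versus untreated cells.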

LOX IMVI = test: Evaluated for the inhibitory concentration required to cause growth inhibition of LOX melanoma cell line using the MTT Cytotoxicity Assay; type: functional, cell-based; conditions: Homo sapiens; outline: as §1
CCD 19Lu = test: Evaluated for the inhibitory concentration required to cause growth inhibition of CCD-19Lu fibroblasts cell line using the MTT Cytotoxicity Assay; type: functional, cell-based; conditions: Homo sapiens; outline: as §1
DOD-1 = test: Evaluated for the inhibitory concentration required to cause growth inhibition of DOD-1 breast cell line using the MTT Cytotoxicity Assay; type: functional, cell-based; conditions: Homo sapiens; outline: as §1
NCI-H322M = test: Evaluated for the inhibitory concentration required to cause growth inhibition of H322M cell line of lung using the Microculture Tetrazolium (MTT) Cytotoxicity Assay; type: functional, cell-based; conditions: Homo sapiens; outline: as §1
NCI-H460 = test: Evaluated for the inhibitory concentration required to cause growth inhibition of H460 cell line of lung using the Microculture Tetrazolium (MTT) Cytotoxicity Assay; type: functional, cell-based; conditions: Homo sapiens; outline: as §1
A 172 = test: Evaluated for the inhibitory concentration required to cause growth inhibition of A172Mer- cell line of central nervous system (CNS) using the MTT Cytotoxicity Assay; type: functional, cell-based; conditions: Homo sapiens; outline: as §1
NCI-H522 (Homo sapiens) = test: Evaluated for the inhibitory concentration required to cause growth inhibition of H522 cell line of lung using the Microculture Tetrazolium (MTT) Cytotoxicity Assay
OVCAR-3 = test: Evaluated for the inhibitory concentration required to cause growth inhibition of OVCAR-3 ovarian cell line using the MTT Cytotoxicity Assay; type: functional, cell-based; conditions: Homo sapiens; outline: as §1
A704 = test: Evaluated for the inhibitory concentration required to cause growth inhibition of A704Rem- renal cell line using the MTT Cytotoxicity Assay; type: functional, cell-based; conditions: Homo sapiens; outline: as §1
NCI-H125 = test: Evaluated for the inhibitory concentration required to cause growth inhibition of H125 cell line of lung using the Microculture Tetrazolium (MTT) Cytotoxicity Assay; type: functional, cell-based; conditions: Homo sapiens; outline: as §1
Malme-3M = test: Evaluated for the inhibitory concentration required to cause growth inhibition of MALME-3M melanoma cell line using the MTT Cytotoxicity Assay; type: functional, cell-based; conditions: Homo sapiens; outline: as §1
U-251 = test: Evaluated for the inhibitory concentration required to cause growth inhibition of U251 cell line of central nervous system (CNS) using the MTT Cytotoxicity Assay; type: functional, cell-based; conditions: Homo sapiens
Outline: (§2)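 MTT cell-growth assay in human cell lines: cells harvested and seeded at 1000 cells/well in 96-well plates. Compound added after 24 h, then cultures incubated a further 6 days at 37 °C. Growth measured with and without agent.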

A498 = test: Evaluated for the inhibitory concentration required to cause growth inhibition of A498Rem- renal cell line using the MTT Cytotoxicity Assay; type: functional, cell-based; conditions: Homo sapiens; outline: as §1
TE-671 = test: Evaluated for the inhibitory concentration required to cause growth inhibition of TE-671 cell line of central nervous system (CNS)using the MTT Cytotoxicity Assay; type: functional, cell-based; conditions: Homo sapiens; outline: as §1
OVCAR-4 = test: Evaluated for the inhibitory concentration required to cause growth inhibition of OVCAR-4 ovarian cell line using the MTT Cytotoxicity Assay; type: functional, cell-based; conditions: Homo sapiens; outline: as §1
NCI/ADR-RES = test: Evaluated for the inhibitory concentration required to cause growth inhibition of MCF-7ADR breast cell line using the MTT Cytotoxicity Assay; type: functional, cell-based; conditions: Homo sapiens; outline: as §1
SK-MEL-5 = test: Evaluated for the inhibitory concentration required to cause growth inhibition of SK-MEL-5 melanoma cell line using the MTT Cytotoxicity Assay; type: functional, cell-based; conditions: Homo sapiens; outline: as §1
A549 [1] = test: Evaluated for the inhibitory concentration required to cause growth inhibition of A549Rem- cell line of lung using the MTT Cytotoxicity Assay; type: functional, cell-based; conditions: Homo sapiens; outline: as §1
NCI-H358 = test: Evaluated for the inhibitory concentration required to cause growth inhibition of H358M cell line of lung using the Microculture Tetrazolium (MTT) Cytotoxicity Assay; type: functional, cell-based; conditions: Homo sapiens; outline: as §1
MCF7 = test: Evaluated for the inhibitory concentration required to cause growth inhibition of MCF-7 breast cell line using the MTT Cytotoxicity Assay; type: functional, cell-based; conditions: Homo sapiens; outline: as §1
A-427 = test: Evaluated for the inhibitory concentration required to cause growth inhibition of A427Mer- cell line of lung using the MTT Cytotoxicity Assay; type: functional, cell-based; conditions: Homo sapiens; outline: as §1
A673 = test: Evaluated for the inhibitory concentration required to cause growth inhibition of A673Mer+ sarcoma cell line using the MTT Cytotoxicity Assay; type: functional, cell-based; conditions: Homo sapiens; outline: as §1
[2] = tested on: MAR BEL fibroblasts cell line; test: Evaluated for the inhibitory concentration required to cause growth inhibition of MAR BEL fibroblasts cell line using the MTT Cytotoxicity Assay; type: functional, cell-based; conditions: Homo sapiens; outline: as §1
WiDr = test: Evaluated for the inhibitory concentration required to cause growth inhibition of WiDR colon cell line using the MTT Cytotoxicity Assay; type: functional, cell-based; conditions: Homo sapiens; outline: as §2
RPMI-7951 = test: Evaluated for the inhibitory concentration required to cause growth inhibition of RPMI7951 melanoma cell line using the MTT Cytotoxicity Assay; type: functional, cell-based; conditions: Homo sapiens; outline: as §1
HOS-TE85 = test: Evaluated for the inhibitory concentration required to cause growth inhibition of TE85Mer+ sarcoma cell line using the MTT Cytotoxicity Assay; type: functional, cell-based; conditions: Homo sapiens; outline: as §1
[3] = Evaluated for the antineoplastic activity against LOX amelanotic melanoma tumor xenograft in nude mice after administering 3 injections (intra peritoneally) at a dose of 25 mg/kg; type: functional, Homo sapiens
Outline: (§3)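 Nude mice bearing human tumor xenografts; compound given intraperitoneally as three injections at 4-day intervals. Antitumor activity expressed as % T/C at each dose level. Performed under the NCI Developmental Therapeutics Program.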

[4] = Evaluated for the antineoplastic activity against M5 sarcoma tumor xenograft in nude mice after administering 4 injections (intra peritoneally) at a dose of 25 mg/kg; type: functional, Mus musculus
Outline: (§4)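 M5 sarcoma-bearing mice given four intraperitoneal injections at 4-day intervals. Activity reported as % T/C per dose. Performed under the NCI Developmental Therapeutics Program.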

A549 [5] = test: Evaluated for the antineoplastic activity against A549 lung (nonsmall cell) tumor xenograft in nude mice after administering 3 injections (intra peritoneally) at a dose of 200 mg/kg; type: functional, Homo sapiens; outline: as §3
[6] = Evaluated for the antineoplastic activity against LX-1 lung (small cell) tumor xenograft in nude mice after administering 3 injections (intra peritoneally) at a dose of 50 mg/kg; type: functional, Homo sapiens; outline: as §3
MX1 [7] = test: Evaluated for the antineoplastic activity against MX-1 mammary tumor xenograft in nude mice after administering 3 injections (intra peritoneally) at a dose of 150 mg/kg; type: functional, Homo sapiens; outline: as §3
[8] = Evaluated for the antineoplastic activity against M5 sarcoma tumor xenograft in nude mice after administering 4 injections (intra peritoneally) at a dose of 12.5 mg/kg; type: functional, Mus musculus; outline: as §4
A549 [9] = test: Evaluated for the antineoplastic activity against A549 lung (nonsmall cell) tumor xenograft in nude mice after administering 3 injections (intra peritoneally) at a dose of 100 mg/kg; type: functional, Homo sapiens; outline: as §3
[10] = Evaluated for the antineoplastic activity against LOX amelanotic melanoma tumor xenograft in nude mice after administering 3 injections (intra peritoneally) at a dose of 50 mg/kg; type: functional, Homo sapiens; outline: as §3
[11] = Evaluated for the antineoplastic activity against LOX amelanotic melanoma tumor xenograft in nude mice after administering 3 injections (intra peritoneally) at a dose of 100 mg/kg; type: functional, Homo sapiens; outline: as §3
[12] = Evaluated for the antineoplastic activity against LX-1 lung (small cell) tumor xenograft in nude mice after administering 3 injections (intra peritoneally) at a dose of 25 mg/kg; type: functional, Homo sapiens; outline: as §3
L1210 [13] = test: Evaluated for the antineoplastic activity against L1210 leukemia tumor xenograft in nude mice after administering 5 injections (intra peritoneally) at a dose of 36 mg/kg; type: functional, Mus musculus
Outline: (§5)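 Mice bearing L1210 leukemia dosed intraperitoneally once daily for 5 successive days (five injections). Activity reported as % T/C at each dose. Performed under the NCI Developmental Therapeutics Program.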

MX1 [14] = test: Evaluated for the antineoplastic activity against MX-1 mammary tumor xenograft in nude mice after administering 3 injections (intra peritoneally) at a dose of 300 mg/kg; type: functional, Homo sapiens; outline: as §3
[15] = Evaluated for the antineoplastic activity against LOX amelanotic melanoma tumor xenograft in nude mice after administering 3 injections (intra peritoneally) at a dose of 12.5 mg/kg; type: functional, Homo sapiens; outline: as §3
L1210 [16] = test: Evaluated for the antineoplastic activity against L1210 leukemia tumor xenograft in nude mice after administering 5 injections (intra peritoneally) at a dose of 21.6 mg/kg; type: functional, Mus musculus; outline: as §5
[17] = Evaluated for the antineoplastic activity against M5 sarcoma tumor xenograft in nude mice after administering 4 injections (intra peritoneally) at a dose of 50 mg/kg; type: functional, Mus musculus; outline: as §4
L1210 [18] = test: Evaluated for the antineoplastic activity against L1210 leukemia tumor xenograft in nude mice after administering 5 injections (intra peritoneally) at a dose of 60 mg/kg; type: functional, Mus musculus; outline: as §5
[19] = Evaluated for the antineoplastic activity against LX-1 lung (small cell) tumor xenograft in nude mice after administering 3 injections (intra peritoneally) at a dose of 100 mg/kg; type: functional, Homo sapiens; outline: as §3

## O=NN(CCCl)C(=O)NCCCl [CARMUSTINE]
NCI-H23
  IC50: 5 µM
LOX IMVI
  IC50: 7 µM
CCD 19Lu
  IC50: 300 µM
DOD-1
  IC50: 37 µM
NCI-H322M
  IC50: 60 µM
NCI-H460
  IC50: 80 µM
A 172
  IC50: 18 µM
NCI-H522 (Homo sapiens)
  IC50: 20 µM
OVCAR-3
  IC50: 15 µM
A704
  IC50: 125 µM
NCI-H125
  IC50: 9 µM
Malme-3M
  IC50: 20 µM
U-251
  IC50: 15 µM
A498
  IC50: 110 µM
TE-671
  IC50: 25 µM
OVCAR-4
  IC50: 18 µM
NCI/ADR-RES
  IC50: 20 µM
SK-MEL-5
  IC50: 27 µM
A549 [1]
  IC50: 90 µM
NCI-H358
  IC50: 98 µM
MCF7
  IC50: 4.5 µM
A-427
  IC50: 8 µM

## C/N=N\N(C)C(C)=O
NCI-H23
  IC50: 42 µM
LOX IMVI
  IC50: 30 µM
CCD 19Lu
  IC50: 77 µM
DOD-1
  IC50: 60 µM
NCI-H322M
  IC50: 55 µM
NCI-H460
  IC50: 75 µM
NCI-H522 (Homo sapiens)
  IC50: 30 µM
A673
  IC50: 65 µM
OVCAR-3
  IC50: 55 µM
A704
  IC50: 55 µM
[2]
  IC50: 80 µM
NCI-H125
  IC50: 53 µM
WiDr
  IC50: 40 µM
Malme-3M
  IC50: 25 µM
RPMI-7951
  IC50: 60 µM
U-251
  IC50: 42 µM
A498
  IC50: 48 µM
TE-671
  IC50: 7 µM
OVCAR-4
  IC50: 45 µM
NCI/ADR-RES
  IC50: 40 µM
SK-MEL-5
  IC50: 37 µM
A549 [1]
  IC50: 55 µM
HOS-TE85
  IC50: 40 µM
NCI-H358
  IC50: 100 µM
MCF7
  IC50: 37 µM
A-427
  IC50: 11 µM

## C/N=N\N(C)C(=O)NC
NCI-H23
  IC50: 22 µM
[3]
  T/C: 154%
[4]
  T/C: 158%
LOX IMVI
  IC50: 19 µM
CCD 19Lu
  IC50: 70 µM
DOD-1
  IC50: 38 µM
A549 [5]
  T/C: -27%
NCI-H322M
  IC50: 42 µM
NCI-H460
  IC50: 70 µM
[6]
  T/C: -34%
A 172
  IC50: 24 µM
NCI-H522 (Homo sapiens)
  IC50: 24 µM
A673
  IC50: 50 µM
OVCAR-3
  IC50: 40 µM
MX1 [7]
  T/C: 15%
[8]
  T/C: 136%
A549 [9]
  T/C: 8%
[10]
  T/C: 188%
[11]
  T/C: 230%
A704
  IC50: 55 µM
[12]
  T/C: 6%
[2]
  IC50: 65 µM
L1210 [13]
  T/C: 146%
NCI-H125
  IC50: 50 µM
WiDr
  IC50: 30 µM
MX1 [14]
  T/C: -13%
Malme-3M
  IC50: 22 µM
RPMI-7951
  IC50: 37 µM
U-251
  IC50: 33 µM
A498
  IC50: 37 µM
[15]
  T/C: 131%
L1210 [16]
  T/C: 132%
[17]
  T/C: 177%
TE-671
  IC50: 46 µM
L1210 [18]
  T/C: 186%
OVCAR-4
  IC50: 35 µM
NCI/ADR-RES
  IC50: 35 µM
SK-MEL-5
  IC50: 20 µM
A549 [1]
  IC50: 60 µM
HOS-TE85
  IC50: 35 µM
NCI-H358
  IC50: 75 µM
[19]
  T/C: -55%
MCF7
  IC50: 30 µM
A-427
  IC50: 9 µM
